The subject of one assay is AGS. In words: Antiproliferative activity against human AGS cells after 48 hrs by MTT assay. The format is functional. Summed up: (§1)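 MTT read-out after 48 h incubation. GI50 taken as the concentration giving 50% growth inhibition relative to untreated controls. Fluorouracil served as positive control.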
Assay [1] relates to SH-SY5Y. In words: Antiproliferative activity against human SH-SY5Y cells after 48 hrs by MTT assay. The format is functional. Summed up:
as §1

A further assay has as its system K562. In words: Antiproliferative activity against human K562 cells after 48 hrs by MTT assay. The format is functional. The note with it: K562, 48 h. Summed up: as §1
The nature of assay [2]: Inhibition of PDE4 (unknown origin) using FAM-Cyclic-3',5'-AMP as substrate after 1 hr by fluorescence polarization assay. Further details: species or system Homo sapiens. Summed up:
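Each compound was tested at nine concentrations spanning 10^-8 to 10^-4 M, with rolipram as positive control. IC50 was obtained by nonlinear regression of the inhibition curves.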

Assay [3] concerns SH-SY5Y. The experiment in a line: Induction of apoptosis in human SH-SY5Y cells assessed as increase in late apoptotic cells after 48 hrs by Annexin V-FITC/propidium iodide staining based flow cytometry. The format is functional, cell-based. Put shortly:
(§2)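 SH-SY5Y cells treated 48 h at 10 or 20 µM, then stained with Annexin V-FITC and propidium iodide and analysed by flow cytometry. Quadrants were scored as live, early apoptotic, late apoptotic and necrotic. DMSO served as control. Values are means of three independent experiments. Significance was tested versus control.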

Assay [4] has as its system SH-SY5Y. In words: Induction of apoptosis in human SH-SY5Y cells assessed as early apoptotic cells at 20 uM after 48 hrs by Annexin V-FITC/propidium iodide staining based flow cytometry (reference value: 1.3%). The format is functional. Put shortly: as §2
Assay [5] has as its system SH-SY5Y. In words: Induction of apoptosis in human SH-SY5Y cells assessed as early apoptotic cells at 10 uM after 48 hrs by Annexin V-FITC/propidium iodide staining based flow cytometry (reference value: 1.3%). The format is functional. Put shortly:
as §2

For assay [6], the system named is SH-SY5Y. In words: Cell cycle arrest in human SH-SY5Y cells assessed as accumulation at G2/M-phase at 5 uM after 48 hrs by propidium iodide staining based flow cytometry (reference value: 12.13 +/- 0.7%). The format is functional.
The test system of assay [7] is SH-SY5Y. The experiment in a line: Cell cycle arrest in human SH-SY5Y cells assessed as accumulation at S-phase at 20 uM after 48 hrs by propidium iodide staining based flow cytometry (reference value: 40.2 +/- 1.8%). The format is functional.
The test system of assay [8] is SH-SY5Y. In words: Induction of apoptosis in human SH-SY5Y cells assessed as necrotic cells at 10 uM after 48 hrs by Annexin V-FITC/propidium iodide staining based flow cytometry (reference value: 5.06%). The class given is functional. Put shortly: as §2
The subject of assay [9] is SH-SY5Y. In words: Cell cycle arrest in human SH-SY5Y cells assessed as accumulation at G0/G1 phase at 20 uM after 48 hrs by propidium iodide staining based flow cytometry (reference value: 47.67 +/- 1.1%). The class given is functional.
Assay [10] deals with SH-SY5Y. The experiment in a line: Induction of apoptosis in human SH-SY5Y cells assessed as live cells at 10 uM after 48 hrs by Annexin V-FITC/propidium iodide staining based flow cytometry (reference value: 89.95%). The class given is functional. Put shortly:
as §2

Assay [11] has as its system SH-SY5Y. In words: Induction of apoptosis in human SH-SY5Y cells assessed as late apoptotic cells at 10 uM after 48 hrs by Annexin V-FITC/propidium iodide staining based flow cytometry (reference value: 3.68%). The format is functional. Summed up: as §2
Assay [12] deals with SH-SY5Y. In words: Cell cycle arrest in human SH-SY5Y cells assessed as accumulation at S-phase at 10 uM after 48 hrs by propidium iodide staining based flow cytometry (reference value: 40.2 +/- 1.8%). The format is functional.
Assay [13] relates to SH-SY5Y. In words: Cell cycle arrest in human SH-SY5Y cells assessed as accumulation at G0/G1-phase after 48 hrs by propidium iodide staining based flow cytometry. The format is functional.
In assay [14] the test system is SH-SY5Y. In words: Cell cycle arrest in human SH-SY5Y cells assessed as accumulation at S-phase at 5 uM after 48 hrs by propidium iodide staining based flow cytometry (reference value: 40.2 +/- 1.8%). The format is functional.
Assay [15] has as its system SH-SY5Y. In words: Induction of apoptosis in human SH-SY5Y cells assessed as live cells at 20 uM after 48 hrs by Annexin V-FITC/propidium iodide staining based flow cytometry (reference value: 89.95%). The class given is functional. Summed up:
as §2

Assay [16] concerns SH-SY5Y. The experiment in a line: Induction of apoptosis in human SH-SY5Y cells assessed as late apoptotic cells at 20 uM after 48 hrs by Annexin V-FITC/propidium iodide staining based flow cytometry (reference value: 3.68%). The format is functional. Put shortly:
as §2

Assay [17] concerns SH-SY5Y. In words: Induction of apoptosis in human SH-SY5Y cells assessed as necrotic cells at 20 uM after 48 hrs by Annexin V-FITC/propidium iodide staining based flow cytometry (reference value: 5.06%). The format is functional. Summed up:
as §2

Assay [18] deals with SH-SY5Y. In words: Cell cycle arrest in human SH-SY5Y cells assessed as accumulation at G0/G1 phase at 5 uM after 48 hrs by propidium iodide staining based flow cytometry (reference value: 47.67 +/- 1.1%). The format is functional.
The test system of assay [19] is SH-SY5Y. In words: Cell cycle arrest in human SH-SY5Y cells assessed as accumulation at G2/M-phase at 20 uM after 48 hrs by propidium iodide staining based flow cytometry (reference value: 12.13 +/- 0.7%). The format is functional.
In assay [20] the test system is SH-SY5Y. The experiment in a line: Cell cycle arrest in human SH-SY5Y cells assessed as accumulation at G2/M-phase at 10 uM after 48 hrs by propidium iodide staining based flow cytometry (reference value: 12.13 +/- 0.7%). The class given is functional.
Assay [21] has as its system SH-SY5Y. In words: Cell cycle arrest in human SH-SY5Y cells assessed as accumulation at G0/G1 phase at 10 uM after 48 hrs by propidium iodide staining based flow cytometry (reference value: 47.67 +/- 1.1%). The format is functional.

pIC50: −log10 of the molar value.

On to `O=c1[nH]cc(F)c(=O)[nH]1` [FLUOROURACIL], for which the GI50 amounted to 24.6 µM in the assay on AGS, 11.9 µM in the assay with SH-SY5Y [1] and 18.5 µM with K562.

With `COc1ccccc1OCCNc1cnn(Cc2ccc(OC)c(OC3CCCC3)c2)c(=O)c1Cl`, the GI50 with AGS is more than 100 µM; with SH-SY5Y [1], 23.3 µM; in the assay on K562, more than 100 µM. In assay [2], this molecule had a pIC50 of 4.67.

For `COc1ccccc1OCCNc1ccc(=O)n(Cc2ccc(OC)c(OCC3CC3)c2)n1`, the 50% growth inhibitory concentration (GI50) with AGS was 45.8 µM; with SH-SY5Y [1], 10.5 µM; with K562, 16.6 µM. The same molecule showed a pIC50 in [2] of less than 4.00.

Turning to `COc1ccccc1OCCNc1ccc(=O)n(Cc2ccc(OC(F)F)c(OCC3CC3)c2)n1`, the GI50 in the assay with AGS turned out to be 24.4 µM; with SH-SY5Y [1] it was 6.3 µM; with K562, 60.9 µM. In addition, the Activity entry is “Dose-dependent effect” in the assay with SH-SY5Y [3]; 4.16% with SH-SY5Y [4]; 2.74% in the assay with SH-SY5Y [5]; 12.98% in the assay with SH-SY5Y [6]; 22.75% with SH-SY5Y [7]; 4.6% in the assay with SH-SY5Y [8]. The Activity in the assay on SH-SY5Y [9] was 62.61%; in the assay with SH-SY5Y [10] it was 85.22%; in the assay with SH-SY5Y [11] it was 7.43%; in the assay on SH-SY5Y [12], 33.81%; with SH-SY5Y [13] it was “Dose-dependent effect”; in the assay with SH-SY5Y [14] it was 34.87%. The Activity in the assay with SH-SY5Y [15] was determined as 78.53%; in the assay with SH-SY5Y [16] it was 10.62%; in the assay on SH-SY5Y [17] it was 6.69%; in the assay on SH-SY5Y [18], 52.15%; in the assay with SH-SY5Y [19] it was 14.64%; with SH-SY5Y [20], 10.59%. Further, the Activity with SH-SY5Y [21] came out at 55.6%. The molecule also showed a negative-log IC50 (pIC50) in assay [2] of 4.82.

In the case of `COc1ccc(C2CNC(=O)C2)cc1OC1CCCC1` (stereo not given) [ROLIPRAM], the negative-log IC50 (pIC50) in [2] was 6.30.

`COc1ccccc1OCCNc1cnn(Cc2ccc(OC(F)F)c(OCC3CC3)c2)c(=O)c1Cl`: the figures for the concentration for 50% growth inhibition (GI50) in the assay on AGS, in the assay with SH-SY5Y [1] and with K562 were more than 100 µM, more than 100 µM and 67.6 µM, respectively. The same molecule gave a pIC50 in [2] of less than 4.00.

On to `COc1ccccc1OCCNc1cnn(Cc2ccc(OC)c(-c3cccc(Cl)c3)c2)c(=O)c1Cl`, for which the 50% growth inhibitory concentration (GI50) in the assay on AGS, in the assay on SH-SY5Y [1] and in the assay on K562 was more than 100 µM each time. The molecule also gave a negative logarithm of the IC50 (pIC50) in assay [2] of less than 4.00.

As to `COc1ccccc1OCCNc1cnn(Cc2ccc(OC)c(OCC3CC3)c2)c(=O)c1Cl`, the figures for the GI50 in the assay on AGS, with SH-SY5Y [1] and with K562 were more than 100 µM, 37.9 µM and more than 100 µM, respectively. This molecule also had a pIC50 in [2] of 4.34.

`COc1ccccc1OCCNc1cnn(Cc2ccc(OC(F)F)c(OC3CCCC3)c2)c(=O)c1Cl`: the GI50 in the assay on AGS, with SH-SY5Y [1] and with K562 was more than 100 µM in each case. The negative-log IC50 (pIC50) in [2] was 4.41.

Take `COc1ccc(Cn2ncc(NCCOc3ccccc3OC)c(Cl)c2=O)cc1OC`: the figures for the concentration for 50% growth inhibition (GI50) in the assay on AGS, in the assay with SH-SY5Y [1] and in the assay on K562 were more than 100 µM, 33.1 µM and more than 100 µM, respectively. The molecule further gave a negative logarithm of the IC50 (pIC50) in assay [2] of 4.14.

Consider `COc1ccccc1OCCNc1ccc(=O)n(Cc2ccc(OC)c(OC3CCCC3)c2)n1`, for which the GI50 in the assay on AGS is more than 100 µM; in the assay with SH-SY5Y [1], more than 100 µM; in the assay with K562 it was 28 µM. For the same molecule, the pIC50 in [2] is less than 4.00.

Consider `COc1ccc(Cn2nc(NCCOc3ccccc3OC)ccc2=O)cc1OC`, for which the 50% growth inhibitory concentration (GI50) in the assay with AGS, in the assay with SH-SY5Y [1] and in the assay with K562 was more than 100 µM throughout. For the same molecule, the pIC50 in [2] is 4.17.

In the case of `COc1ccccc1OCCNc1ccc(=O)n(Cc2ccc(OC(F)F)c(OC3CCCC3)c2)n1`, the values for the concentration for 50% growth inhibition (GI50) in the assay on AGS, with SH-SY5Y [1] and in the assay on K562 were 23.6 µM, 9.3 µM and 9.1 µM, respectively. Also, the Activity result with SH-SY5Y [3] is “Dose-dependent effect”; in the assay on SH-SY5Y [4], 8.82%; with SH-SY5Y [5] it was 3.12%; in the assay on SH-SY5Y [6], 10.34%; in the assay with SH-SY5Y [7] it was 29.58%; in the assay on SH-SY5Y [8], 4.48%. The Activity with SH-SY5Y [9] was 63.55%; in the assay with SH-SY5Y [10], 84.34%; with SH-SY5Y [11], 8.05%; in the assay on SH-SY5Y [12], 30.16%; with SH-SY5Y [13], “Dose-dependent effect”; in the assay with SH-SY5Y [14], 36.44%. For the same molecule, the Activity came out at 64.46% with SH-SY5Y [15]; 18.54% in the assay on SH-SY5Y [16]; 8.18% in the assay with SH-SY5Y [17]; 53.22% in the assay with SH-SY5Y [18]; 6.87% in the assay on SH-SY5Y [19]; 7.74% in the assay with SH-SY5Y [20]. In the assay on SH-SY5Y [21], the Activity came out at 62.1%. The pIC50 in assay [2] is 4.91.

As to `COc1ccc(Cn2nc(NCCOc3ccccc3OC)ccc2=O)cc1Br`, the concentration for 50% growth inhibition (GI50) in the assay with AGS, in the assay with SH-SY5Y [1] and with K562 was more than 100 µM each time. In addition, in assay [2], the pIC50 is 4.36.

These data come from ChEMBL document CHEMBL4138132, “Design, synthesis and biological evaluation of substituted aminopyridazin-3(2H)-ones as G0/G1-phase arresting agents with apoptosis-inducing activities” (Eur J Med Chem, 2017).
